Key:
MT4 [1] = experiment: Inhibition of mutant type (Cys181) HIV-1 (IIIB) replication in MT-4 cells; assay type: functional; conditions: Homo sapiens, read-out: ED50 (the source's name)
Method in brief: (§1)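 MT-4 cells (human T cell line) in RPMI 1640 with 10% fetal calf serum, penicillin and streptomycin, seeded at 2 × 10⁴ cells/well. Infected with 10-20 TCID₅₀ of mutant HIV-1 IIIB per well, with the compound added at different concentrations. Incubated at 37 °C in CO₂. Cell viability read by XTT dye at day 5 or 6. Activity taken as the reduction in viral cytopathic effect, given as ED₅₀. Mutants were raised by passage in stepwise increasing concentrations of non-nucleoside RT inhibitors.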

MT4 [2] = experiment: Inhibition of mutant type (Ile100) HIV-1 (IIIB) replication in MT-4 cells; assay type: functional; conditions: Homo sapiens, read-out: ED50 (the source's name); method in brief: as §1
MT4 [3] = experiment: Tested for the inhibition of wild type HIV-1 (IIIB) replication in MT-4 cells; assay type: functional; conditions: Homo sapiens, read-out: ED50 (the source's name)
Method in brief: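 MT-4 human T cells in RPMI 1640 with 10% fetal calf serum, penicillin and streptomycin, seeded at 2 × 10⁴ cells/well and infected with 10-20 TCID₅₀ HIV-1 IIIB per well. Compounds were added over a concentration range and cultures kept at 37 °C in CO₂. Viability was read by XTT at day 5 or 6, and activity was taken as reduction of viral cytopathic effect.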

[4] = target: T1, Human immunodeficiency virus type 1 reverse transcriptase (Human immunodeficiency virus 1, UniProt Q72547); experiment: Tested for the inhibition of mutant type (Cys181) HIV-1 (IIIB) RT
[5] = target: T1, Human immunodeficiency virus type 1 reverse transcriptase; experiment: Tested for the inhibition of mutant type (Ile100) HIV-1 (IIIB) RT
[6] = target: T1, Human immunodeficiency virus type 1 reverse transcriptase; experiment: Tested for the inhibition of wild type HIV-1 (IIIB) RT
MT4 [7] = experiment: Inhibition of HIV-1(IIIB) variants (Ile100/Cys181) in HIV-1 MT-4 cells; assay type: functional; conditions: Homo sapiens, read-out: ED50 (the source's name); method in brief: as §1
MT4 [8] = experiment: Inhibition of HIV-1(IIIB) variants (Ile100/Asn103) in HIV-1 MT-4 cells; assay type: functional; conditions: Homo sapiens, read-out: ED50 (the source's name); method in brief: as §1
MT4 [9] = experiment: Inhibition of HIV-1(IIIB) variants (Ile100/Cys181 in HIV-1 MT-4 cells; assay type: functional; conditions: Homo sapiens, read-out: ED50 (the source's name); method in brief: as §1

| SMILES | EC50 (MT4 [1]) [nM] | EC50 (MT4 [2]) [nM] | EC50 (MT4 [3]) [nM] | IC50 [4] [nM] | IC50 [5] [nM] | IC50 [6] [nM] | EC50 (MT4 [7]) [nM] | EC50 (MT4 [8]) [nM] | EC50 (MT4 [9]) [nM] |
| --- | --- | --- | --- | --- | --- | --- | --- | --- | --- |
| Fc1cc(F)c(CCNC(=S)Nc2ccc(Cl)cn2)c(F)c1 | 1500 | 2000 | 10 | 290 | 810 | 2 | – | – | – |
| S=C(NCCc1c[nH]c2ccccc12)Nc1ccc(Br)cn1 | 300 | 3000 | 110 | 320 | > 2500 | 30 | – | – | – |
| COc1ccc(F)c(CC/N=C(\S)Nc2ccc(Br)cn2)c1C#N | 40 | 250 | 3 | 50 | 50 | 1 | > 10000 | > 10000 | – |
| S=C(NCCn1nc2ccccc2n1)Nc1ccc(Br)cn1 | 1000 | 2000 | 14 | 100 | 2000 | 3 | – | – | – |
| COc1ccc2[nH]cc(CC/N=C(\S)Nc3ccc(Br)cn3)c2c1 | 900 | > 2000 | 500 | 2500 | > 2500 | 320 | – | – | – |
| Fc1ccoc1CC/N=C(\S)Nc1ccc(Cl)cn1 | 80 | 100 | 7 | 140 | 230 | 4 | > 10000 | > 10000 | – |
| Cn1cccc1CCNC(=S)Nc1ccc(Cl)cn1 | > 2000 | > 2000 | 250 | 1400 | 2700 | 90 | – | – | – |
| COc1ccc(F)c(CC/N=C(\S)Nc2ccc(Cl)cn2)c1C#N | 100 | 400 | 11 | 1100 | 1100 | 5 | – | – | – |
| O=C1c2ccccc2C(=O)N1CCNC(=S)Nc1ccc(Cl)cn1 | 40 | 200 | 5 | 130 | 280 | 1 | – | > 10000 | 15000 |
| Cc1cc2nn(CCNC(=S)Nc3ccc(Br)cn3)nc2cc1C | > 2000 | > 2000 | 220 | 100 | > 2500 | 150 | – | – | – |
| CCOc1ccc(F)c(CC/N=C(\S)Nc2nc(C(F)(F)F)cs2)c1Cl | > 2000 | > 2000 | 70 | 7000 | 7000 | 47 | – | – | – |
| Cn1cccc1CC/N=C(\S)Nc1ccc(C#N)cn1 | > 2000 | > 2000 | 110 | 1100 | 3500 | 70 | – | – | – |
| CN(C)c1ccc(CC/N=C(\S)Nc2ccc(Br)cn2)c(F)c1C#N | 20 | 150 | 13 | 110 | 210 | 8 | – | 5500 | 7500 |
| COc1ccc(F)c(CCNC(=S)Nc2ccc(Br)cn2)c1OC | 200 | 3000 | 12 | 85 | 430 | 7 | – | – | – |
| CN(C)c1ccc(F)c(CCNC(=S)Nc2ccc(Cl)cn2)c1F | 700 | > 2000 | 40 | 190 | 1900 | 8 | – | – | – |
| CCOc1ccc(F)c(CCNC(=S)Nc2ccc(Br)cn2)c1F | 6 | 100 | 6 | 20 | 170 | 4 | 1200 | > 10000 | – |
| COCc1ccc(F)c(CCNC(=S)Nc2ccc(Br)cn2)c1F | 300 | 2500 | 6 | 100 | 720 | 4 | – | – | – |
| CCOc1ccc(F)c(CCNC(=S)Nc2ccc(Cl)cn2)c1Cl | 7 | 600 | 8 | 30 | 130 | 6 | – | – | – |
| CCOc1ccc(F)c(CCNC(=S)Nc2ccc(I)cn2)c1Cl | 200 | 3000 | 15 | 130 | 420 | 8 | – | – | – |
| COc1ccc(OC)c(CCNC(=S)Nc2ccc(Cl)cn2)c1F | 3 | 9 | 2 | 54 | 80 | 1 | 1000 | 1000 | – |

From ChEMBL document CHEMBL1129452, “Phenethylthiazolylthiourea (PETT) compounds as a new class of HIV-1 reverse transcriptase inhibitors. 2. Synthesis and further structure-activity relationship studies of PETT analogs” (J Med Chem, 1996)
